# Experimental data as given in ChEMBL document CHEMBL1121974, “Structure-activity relationships of some technetium-99m labeled [(thioethyl)amino] carboxylates” (J Med Chem, 1982).
# Legend:
# [1] = system: Mus musculus; experiment: Percent injected radioactivity was determined in urine after intravenous administration into the tail vein of male swiss albino mice after 60 min; type: ADME, organism-based; design: concentration or dose not given beside the values; conditions: in vivo, 1 h
# How it was run: (§1)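 Mice weighing 20–25 g received 0.2 mL (2 μCi) and were held in metabolic cages. At 60 min they were killed with ether, with the penis ligated. Organs were γ-counted, tail counts were subtracted from the dose, and values are the mean of five ±SD.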
# [2] = system: Mus musculus; experiment: Percent injected radioactivity was determined in kidney after intravenous administration into the tail vein of male swiss albino mice after 60 min; type: ADME, organism-based; conditions: in vivo, 1 h; how it was run: as §1
# [3] = system: Mus musculus; experiment: Percent injected radioactivity was determined in intestine after intravenous administration into the tail vein of male swiss albino mice, after 60 min; type: ADME, organism-based; conditions: in vivo, 1 h; how it was run: as §1
# [4] = system: Mus musculus; experiment: Percent injected radioactivity was determined in blood after intravenous administration into the tail vein of male swiss albino mice after 60 min; type: ADME, organism-based; conditions: in vivo, 1 h; how it was run: as §1
# [5] = system: Mus musculus; experiment: Percent injected radioactivity was determined in muscle after intravenous administration into the tail vein of male swiss albino mice after 60 min; type: ADME, organism-based, Muscle tissue; design: concentration or dose not given beside the values; conditions: in vivo, 1 h; how it was run: as §1
# [6] = system: Mus musculus; experiment: Percent injected radioactivity was determined in liver and gallbladder after intravenous administration into the tail vein of male swiss albino mice after 60 min; type: ADME, organism-based; design: concentration or dose not given beside the values; conditions: in vivo, 1 h; how it was run: as §1
# [7] = Acidity constant pK1 was measured; type: ADME; conditions: read-out: pK1
# How it was run: (§2)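 Acid-base titration of the free ligands over a pH range, followed by the chemical shifts of nonlabile protons. Macroscopic constants were assigned to the COOH, SH and NH⁺ dissociation steps; microscopic constants were not obtained.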
# [8] = Acidity constant pK3 was measured; type: ADME; conditions: read-out: pK3; how it was run: as §2
# [9] = Acidity constant pK2 was measured; type: ADME; conditions: read-out: pK2; how it was run: as §2
# [10] = Acidity constant pK3' was measured; type: ADME; conditions: read-out: pK3'; how it was run: as §2
Radioactivity [1] [%],Radioactivity [2] [%],Radioactivity [3] [%],Radioactivity [4] [%],Radioactivity [5] [%],Radioactivity [6] [%],pKa [7],pKa [8],pKa [9],pKa [10],Structure (SMILES)
9.74,1.842,51.3,4.41,5.254,22.748,,,,,O=C(O)CN(CCSc1ccc2ccccc2c1)CC(=O)O
30.04,21.823,5.693,18.873,24.17,12.617,,,,,O=C(O)C(S)C(S)C(=O)O (stereo not drawn)
50.09,4.24,8.9,4.64,7.97,3.085,2.3,9.2,,,O=C(O)CN(CCSSCCN(CC(=O)O)CC(=O)O)CC(=O)O
11.371,2.083,58.02,2.627,3.32,8.429,2.1,9.1,,,O=C(O)CN(CCSCc1ccccc1)CC(=O)O
15.967,2.767,52.4,2.8,4.013,12.7,,,,,CCCCSCCN(CC(=O)O)CC(=O)O
34.1,3.567,25.533,4.55,3.56,8.568,,,,,CCSCCN(CC(=O)O)CC(=O)O
39.5,5.62,16.924,3.46,3.472,4.3,1.1,11.6,9,4.6,O=C(O)CN(CCS)CCN(CCS)CC(=O)O
36.323,5.318,16.702,4.176,6.988,5.448,2.6,11.6,8.5,,Cl.O=C(O)CNCCS
52.11,5.677,4.743,3.598,7.553,1.92,1.9,10.6,7.7,,O=C(O)CN(CCS)CC(=O)O
